# High-throughput results (PubChem)
# An excerpt weighted towards active compounds, which were near 1.6% of everything screened.
# C8 TRAIL sens: sensitizes caspase-8 expressing cells to TRAIL; inhibition (viability loss, TRAIL sensitization), % at 10 µM; NB7+C8 cells + TRAIL, ATPlite viability luminescence; 360,000 compounds, 1% hits;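 active = compounds causing at least 50% loss of cell viability in the single-dose screen, relative to plate controls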
# PPC-1+TRAIL kill: PPC-1 cancer cell killing with TRAIL present; 220,000 compounds, 0.41% hits; PPC-1 cells + TRAIL, ATPLite viability luminescence; cell killing (% activity), % at 4 µM or 5 µM;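 active = cell killing above 50% in the first pass at 4 µM, then a duplicate retest at 5 µM averaging 50% or more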;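 also: plate controls were cells with TRAIL plus DMSO for no effect and medium-only wells lacking cells for full effect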
# FLuc inh counter: counter-screen for luciferase assay inhibitors: firefly luciferase inhibition; P08659; ATPLite firefly luciferase biochemical luminescence, 10 min; inhibition, % at 10 µM; 200,000 compounds, 1.5% hits; AID 1006;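 active = inhibition above about 50% when tested at 10 µM, limit read from the data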
# Target sequence (P08659 whole entry, looked up): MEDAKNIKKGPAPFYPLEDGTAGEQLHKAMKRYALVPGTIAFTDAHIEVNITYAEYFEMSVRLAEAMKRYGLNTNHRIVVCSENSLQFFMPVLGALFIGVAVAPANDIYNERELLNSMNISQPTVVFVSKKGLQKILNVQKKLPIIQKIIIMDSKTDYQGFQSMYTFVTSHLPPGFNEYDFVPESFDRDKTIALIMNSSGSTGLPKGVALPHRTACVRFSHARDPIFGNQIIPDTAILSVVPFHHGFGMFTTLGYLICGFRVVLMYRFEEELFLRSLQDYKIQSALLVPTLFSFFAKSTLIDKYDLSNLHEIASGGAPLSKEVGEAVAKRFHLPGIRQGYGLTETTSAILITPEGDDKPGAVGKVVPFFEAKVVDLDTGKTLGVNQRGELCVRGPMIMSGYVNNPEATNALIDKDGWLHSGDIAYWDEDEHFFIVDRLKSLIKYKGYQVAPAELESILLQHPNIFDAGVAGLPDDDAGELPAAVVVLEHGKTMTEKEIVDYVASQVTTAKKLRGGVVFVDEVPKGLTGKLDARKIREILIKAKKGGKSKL
# Platelet DG rel: modulates dense granule release in human platelets; inhibition, %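 (compounds screened at 7.5 µM in platelet-rich plasma)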; 300,000 compounds, 0.22% hits; human platelet-rich plasma, SFLLRN dense granule ATP release, luminescence; AID 1663;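 active = mean replicate score, as percent of positive control, at or above 50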
# FLuc stim CS: affects firefly luciferase, flagging false hits in luciferase stimulation screens | P08659 | ATPlite luciferase biochemical, luminescence, 10 min; 0 = ATP-free wells, 1 = DMSO control | activation factor at 10 µM | 200,000 tested, under 10 active | AID 1027;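 active = luciferase activation factor, scaled between plate controls, of at least 2 with compound at 10 µM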
#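 assay system = Luciferase/luciferin detection reagent, cell-free biochemical luciferase assay | also added = ATP substrate | times = 10 min post-reagent at room temperature | measured by = luminescence from luciferase reaction | measure = luciferase activation, seen as luminescence increase over controls | benchmarks = low control with PBS replacing ATP, high control enzyme plus ATP without compound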
# Starred values were filed as active, the others as inactive; x = no result shown.
SMILES,C8 TRAIL sens,PPC-1+TRAIL kill,FLuc inh counter,Platelet DG rel,FLuc stim CS
Cc1cccc(NC2=C/C(=N/S(=O)(=O)c3cccs3)c3ccccc3C2=O)c1,95*,51*,14,x,0.9
CCCCNC(=O)c1ccc2nc(CC)c(N(C)Cc3cccs3)n2c1,7,x,x,x,x
O=C(NCCc1ccccc1)c1cnc2ccccn2c1=O,32,18,12,4,0.9
COc1ccc(CN(CCC(c2ccccc2)c2ccc(OC(C)C)cc2)C(=O)CCl)cc1OC (stereo not drawn),96*,4,-6,19,1.1
N#C/C(=C\c1ccc(N2CCOCC2)o1)C(=O)Nc1ccc(O)cc1,29,22,50*,2,0.5
COc1cccc(CNc2nc3cc(-c4ccccc4C)sc3c(=O)n2C)c1OC,-4,x,x,x,x
O=C(Nc1ccc2c(c1)OCCO2)c1cc(F)c(F)cc1Cl,20,x,x,8,x
Cc1cccc(C(=O)Nc2cccc3cccnc23)c1,13,x,x,-2,x
CC1=C(C(=O)N(C(C)C)C(C)C)CC(CC(=O)NCCCCc2ccccc2)C(=O)N1Cc1ccc(C(C)(C)C)cc1 (stereo not drawn),-4,x,x,x,x
CN(C)C(=O)c1ccc(SC(=S)NCc2ccccc2)cc1,23,x,x,x,x
O=C(O)c1ccc(N=Nc2c(O)[nH]c3ccccc23)cc1,15,9,x,133*,x
COc1ccc(O)c(/C=N/Nc2nc(Nc3ccccc3)nc(-n3nc(C)cc3C)n2)c1,55*,-7,6,-1,0.9
CCCNC1=C(N(C(C)=O)c2cccc(F)c2)C(=O)c2ccccc2C1=O,76*,70*,-5,3,1
Cc1cc(NC(=O)CSc2nnc(-c3ccc4c(c3)OCCO4)o2)no1,49*,45,12,0,0.9
Cc1ccc(C=C2C(=O)c3ccccc3C2=O)s1,-10,-1,75*,20,0.3
Cc1ccc(S(=O)(=O)N2CCN(C(=O)COC(=O)COc3ccccc3)CC2)cc1,-5,11,-5,2,1.1
COc1ccc(S(=O)(=O)N(C)C[C@H]2OCc3cnnn3CCCC(=O)N([C@@H](C)CO)C[C@H]2C)cc1,-4,x,x,x,x
Cc1[nH]n(-c2ccccc2)c(=O)c1N=Nc1ccccc1O,57*,46,3,6,1
Cc1nc(NC(=O)c2ccc3c(c2)OCO3)ccc1Br,9,28,28,2,0.7
O=C(COC(=O)c1cccc(O)c1)c1ccccc1,4,x,x,3,x
CN(C)c1ccc(C2NC(=O)c3ccccc3N2)cc1 (stereo not drawn),65*,x,x,-4,x
COc1ccc(/C=N/Nc2cc(C)nc(-n3nc(C)cc3C)n2)cc1,48,7,-2,6,1
CN(C)c1ccc(NC(=O)c2cccc(C(=O)Nc3ccc(N(C)C)cc3)n2)cc1,53*,34,56*,-2,0.4
Cc1cccc(/C=N/NC(=O)Cc2ccc(Cl)cc2)c1O,23,x,x,2,x
O=C(Nc1ccc(Cl)cc1)N1CCC(c2ccccc2)C1 (stereo not drawn),33,27,64*,-6,0.4
SMILES,C8 TRAIL sens,PPC-1+TRAIL kill,FLuc inh counter,Platelet DG rel,FLuc stim CS
CCc1nnc(NC(=O)CSc2nc(C)c3c(c2C#N)CCCC3)s1,66*,57*,12,11,0.9
CC(C)(C)c1ccc(C(=O)Nc2nnc(SCC(=O)NCC3CCCO3)s2)cc1 (stereo not drawn),94*,x,x,-20,x
NC(=O)c1ccccc1NC(=O)c1ccc2ccccc2c1,59*,x,x,7,x
CC1C(=O)N(Cc2cn(CC3CCCCC3)nn2)CCS(=O)(=O)N1Cc1ccc(-c2ccccc2)cc1 (stereo not drawn),18,x,x,x,x
S=c1nc[nH]c2nc[nH]c12,71*,x,x,0,x
COc1ccc(-c2cc3ccccc3c(=O)o2)cc1,53*,x,x,x,x
C=CCOC(=O)Nc1nc(CCNC(=O)OC(C)(C)C)c(C(=O)O)s1,-7,x,x,x,x
CCCS(=O)(=O)NC(=O)C1(C)CCN(C(=O)c2ccc3ccccc3c2)C1 (stereo not drawn),-11,x,x,x,x
CCN(CC(=O)Nc1ccccc1C(F)(F)F)C(=O)CCc1c(C)[nH]c(=O)c(C#N)c1C,-8,x,x,65*,x
COCCNC(=O)C1(C)CCN(C(=O)c2cc(-c3ccccc3)cs2)C1 (stereo not drawn),-23,x,x,x,x
Cc1ccc(C=C2C(=O)c3ccccc3C2=O)o1,1,20,84*,30,0.2
O=c1c2ccccc2oc2ccc(C#CC3(O)CCCCC3)cc12,87*,x,x,9,x
CC(C)(C)n1nnnc1C(c1ccccc1)N1CCN(C(=O)c2ccco2)CC1 (stereo not drawn),2,x,x,x,x
CC(C)Oc1ccc(CNC(=O)c2ccc3c(c2)N(C)CCS3)cc1,1,x,x,57*,x
CCc1ccc2nc3sc(C(=O)O)cc3cc2c1,28,36,68*,1,0.3
N#C/C(=C/c1ccc(N2CCOCC2)o1)c1nc2ccccc2[nH]1,43,-35,82*,x,0.2
Cc1ccc2c(Cl)c(C(=O)Nc3cccnc3)sc2c1,32,31,66*,0,0.3
Cc1ccccc1C1=N/C(=C/c2cccs2)C(=O)O1,7,29,85*,-1,0.2
Cc1ccc2sc(N(CCCN(C)C)C(=O)c3ccc(S(=O)(=O)N(C)Cc4ccccc4)cc3)nc2c1C,69*,x,x,-10,x
COC(=O)c1ccccc1COc1cccn2c(N(C)Cc3cccs3)c(C)nc12,2,x,x,x,x
CC(C)(C)n1nnnc1C(CCc1ccccc1)N1CCN(C/C=C/c2ccccc2)CC1 (stereo not drawn),-40,x,x,x,x
COc1ccc(C2C(=O)c3ccccc3C2=O)cc1,31,18,90*,8,0.1
COc1cc2sc(NC(=O)c3ccco3)nc2cc1Cl,14,x,x,11,x
COc1ccc(CN=Cc2c(O)[nH]c3ccccc23)cc1,0,-5,-4,3,1
COc1ccc([C@H]2C[C@H](O)C[C@@H](CCn3cc(-c4ccccc4)nn3)O2)cc1,-4,x,x,x,x
SMILES,C8 TRAIL sens,PPC-1+TRAIL kill,FLuc inh counter,Platelet DG rel,FLuc stim CS
COc1ccc(-c2nnc(-c3ccc(N)cc3)o2)cc1,29,-6,68*,11,0.3
CCOC(=O)c1sc(NC(=O)Nc2ccccc2Cl)cc1C,77*,63*,80*,-1,0.2
CC(C)(C)NC(=O)C(c1ccc(C(F)(F)F)cc1)n1c(=O)c(-c2ccco2)nc2ccccc21 (stereo not drawn),1,x,x,x,x
C/C(=N\OC(=O)c1ccccc1F)c1nccs1,4,-10,85*,-1,0.2
CCOC(=O)c1c(N)sc(C(=O)Nc2ccccc2)c1C,63*,46,84*,43,0.2
Cc1onc(-c2ccccc2Cl)c1-c1nc(-c2ccccn2)no1,19,12,4,-9,1
CCc1ccc(C2C(=O)c3ccccc3C2=O)cc1,28,x,x,-1,x
CCCNC(=O)C1(C)CCN(C(=O)COCc2ccccc2)C1 (stereo not drawn),14,x,x,x,x
COc1cccc(C(=O)O/N=C(\N)c2ccncc2)c1,53*,18,89*,8,0.1
CC(=O)C[C@@H]1SC[C@H](c2ccccc2)N1S(=O)(=O)c1ccc(C)cc1,-7,x,x,x,x
